Screens as filed in PubChem BioAssay.
Env fusion inh: inhibitors of HIV Env-mediated cell fusion; inhibition, % at 12.3 µM; actives 1.1% (n = 360,000); HeLa-JRFL Env/CEM21 cell fusion, luciferase; AID 651610;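 active = mean replicate inhibition score of at least 50 and every replicate individually at or above 50; inconclusive = only one of the two criteria met; inactive = mean below 50 and not all replicates reaching 50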
FN deposit inh: fibronectin deposition inhibition. AH1F fibroblasts, Alexa488-fibronectin deposition fluorescence, overnight. AID 743247. inhibition, % at 12.6 µM. actives 0.086% (n = 350,000);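 active = mean inhibition across replicates of 30% or more, regardless of how many single replicates reach that level; inconclusive = mean under 30% yet at least half of replicates reach 30%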
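Material: AH1F fibroblast monolayer depositing Alexa488-labelled fibronectin into matrix / Amount: 10000 AH1F cells per well / Signal: fluorescence 485/525 nm / Medium: DMEM, 2% serum / Compound: single dose, pinned / Incubation: 1 h cell adhesion before compound, then overnight fibronectin incubation / Reagent: Alexa488-FN, 24 nM final / Read-out: inhibition of fibronectin deposition signal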
DENV2 CPE rescue: protects cells from dengue virus 2 cytopathic effect. DENV2-infected cells, cytopathic effect rescue, plate reader. CPE inhibition, % at 9.99 µM. actives 1.7% (n = 350,000). AID 651640; in the data active = CPE inhibition above about 20%, passing the limit was not always enough; inconclusive = no clear call, values can overlap the other calls; tested in BHK-21 cells
PGC1a acetyl inh: modulators of PGC1a acetylation; U2OS PGC1a acetylation, AlphaScreen anti-acetyl-lysine; with virally co-expressed GCN5 acetyltransferase; inhibition, % at 15.6 µM; actives 0.17% (n = 350,000); AID 651687;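 active = every replicate shows inhibition of at least 40%; inconclusive = mean inhibition at least 40% but some replicate below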
PglD DTNB: inhibitors of Campylobacter jejuni PglD acetyltransferase; purified PglD enzyme, DTNB colorimetric CoA detection; inhibition, % at 12.5 µM; actives 0.098% (n = 360,000); AID 602405; in the data active = inhibition above about 16%, passing the limit was not always enough; inconclusive = no clear call, values can overlap the other calls
rRNA inh HTS: inhibits bacterial ribosomal RNA function over humanized ribosomes; AID 720706; actives 1.6% (n = 350,000); E. coli WT GFP vs humanized-ribosome RFP mutants, fluorescence, 24 h; stronger effect = lower value; DMSO median 0, no signal -100; GFP signal change (wild-type ribosome), % (test concentration not listed);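 active = significant combined selectivity score with lowered wild-type GFP, culture density cut under 30%, mutant RFP and density less affected; inactive = any of these conditions unmet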
Numbers stand for hits; i = inactive; ? = inconclusive; nt = not tested or not shown; ! = a repeat was not active. A selection: hits, their analogues and other compounds. The true share with any hit is near 3.5%.

SMILES | Env fusion inh | FN deposit inh | DENV2 CPE rescue | PGC1a acetyl inh | PglD DTNB | rRNA inh HTS
CO[C@@H]1CN(C)C(=O)c2cc(NS(C)(=O)=O)ccc2OC[C@@H](C)N(Cc2cccnc2)C[C@H]1C | nt | i | nt | i | nt | i
COCC(=O)N1CC2(C1)CN(Cc1ccc3c(c1)OCO3)[C@@H](CO)c1c2c2ccc(OC)cc2n1C | nt | i | i | i | nt | i
COc1ccc2c3c([nH]c2c1)[C@H](CO)N(C(=O)Nc1ccc(F)cc1)CC31CCN(C(=O)Nc2ccccc2)CC1 | nt | nt | 21 | i | nt | i
CC(C)C[C@@]12C(=O)N(c3cccc(F)c3)C(=O)N1[C@H](c1ccc(Br)cc1)[C@@H]1C(=O)N(C(C)(C)C)C(=O)[C@@H]12 | 69 | i | nt | i | i | nt
O=C(NCc1ccc(F)cc1)OC1CC2CC1[C@H]1CCCCN1C2=O (some centres undefined) | i | 30.3 | ? | nt | nt | i
CCOC(=O)c1sc2nc(C)nc(NCc3ccccc3OC)c2c1C | i | i | i | 63 | i | i
COc1ccc(Cn2nnnc2CN(Cc2cc3ccc(C)cc3[nH]c2=O)C2CCCC2)cc1 | nt | nt | nt | 42.1 | i | nt
CNC[C@@H](Cc1ccccc1)NC[C@@H](CC1CCCCC1)NCCCc1ccccc1 | 103 | i | i | i | i | i
N#C[C@@H]1[C@H](c2ccc(-c3ccccc3)cc2)[C@@H](CO)N1C(=O)Cc1ccccc1 | i | i | i | i | i | i
O=C1NC(=O)C(=Cc2ccccc2)N1 | nt | i | i | i | i | i
CCCC(=O)Nc1ccc2c(c1)OC[C@H](C)N(C(=O)c1ccccn1)C[C@@H](C)[C@H](OC)CN(C)C2=O | nt | i | 22.1 | i | i | i
CCCNC(=O)Nc1ccc2c(c1)C(=O)N(C)C[C@@H](OC)[C@H](C)CN(CC1CCCC1)[C@H](C)CO2 | nt | i | nt | i | nt | i
CS(=O)(=O)N1CCCCN2[C@H](CO)[C@H](c3ccc(C#Cc4ccccn4)cc3)[C@@H]2C1 | nt | nt | 33.2 | i | i | i
CC(=O)N(C)C[C@H]1OCc2ccccc2-c2c(n(C)c3ccccc23)C(=O)N([C@H](C)CO)C[C@H]1C | nt | i | 33.9 | i | i | i
Cc1noc(C)c1S(=O)(=O)Nc1ccc2c(c1)C(=O)N([C@@H](C)CO)C[C@@H](C)[C@H](CN(C)S(=O)(=O)c1ccccc1)OCCCC[C@@H](C)O2 | i | i | 94 | i | i | i
CC(C)CC#Cc1ccc([C@@H]2[C@H](CO)N3CCCCN(S(=O)(=O)c4ccc(F)cc4)C[C@@H]23)cc1 | nt | nt | i | i | i | -19.0
O=C(C[C@H]1CC[C@H]2[C@@H](COC[C@@H](O)CN2C(=O)c2cccnc2)O1)NCc1ccc(-c2ccccc2)cc1 | nt | i | i | i | i | i
COc1ccc(NC(=O)N(C)C[C@H]2Oc3c(NC(=O)NC(C)C)cccc3C(=O)N([C@H](C)CO)C[C@H]2C)cc1 | nt | nt | i | i | i | i
CC(C)CNC(=O)COC(=O)c1ccccc1SCC(=O)NCC(C)C | i | i | i | i | i | i
CC(C)CC#Cc1cnc2c(c1)C(=O)N([C@H](C)CO)C[C@@H](C)[C@@H](CN(C)S(C)(=O)=O)O2 | i | i | i | i | i | i
O=[N+]([O-])c1cc([N+](=O)[O-])c(Oc2cc(F)cc(F)c2)cc1NN1CCCCC1 | i | i | 25.2 | i | i | i
O=C(Nc1ccc2c(c1)[C@@H]1C[C@@H](CC(=O)N3CCCCC3)O[C@H](CO)[C@@H]1O2)Nc1ccccc1F | i | i | i | i | i | i
COC(=O)C[C@H]1C=C[C@H](N)[C@H](CO)O1 | nt | i | i | i | i | i
O=C(CSc1ccccn1)N/N=C/c1cc([N+](=O)[O-])ccc1O | i | i | nt | nt | nt | -19
C[C@@H]1CN([C@@H](C)CO)C(=O)c2cc(NC(=O)c3ccncc3)ccc2O[C@@H](C)CCCCO[C@H]1CN(C)Cc1ccc2c(c1)OCO2 | i | i | i | i | i | i
SMILES | Env fusion inh | FN deposit inh | DENV2 CPE rescue | PGC1a acetyl inh | PglD DTNB | rRNA inh HTS
O=C1NC(=O)/C(=C/c2ccc(OS(=O)(=O)c3ccc(F)cc3F)cc2)N1 | i | i | i | i | i | -26.4
O=C(O)CC(CC(=O)Nc1ccc(N2CCOCC2)cc1)c1ccccc1 (centres undefined) | i | i | i | i | i | i
COC(=O)C1=C(C)N(Cc2ccccc2)C(=NCC(C)C)N[C@H]1c1cccc(F)c1 | i | i | 25.1 | i | i | i
C[C@H]1CN([C@@H](C)CO)C(=O)c2cc(C#CC3(O)CCCC3)cnc2O[C@@H]1CN(C)C(=O)C1CCCCC1 | i | nt | i | i | i | i
COc1ccc2c3c([nH]c2c1)[C@@H](CO)N(C(C)=O)CC31CN(C(=O)c2ccc3c(c2)OCO3)C1 | nt | nt | i | i | nt | i
COc1cc(NC(=O)N2CCc3nc(Nc4cc(Cl)cc(Cl)c4)ncc3C2)cc(OC)c1OC | i | i | 46.5 | nt | i | i
CCC(=O)NC[C@H]1[C@H](c2ccc(-c3cccc(F)c3)cc2)[C@H](CO)N1C(=O)CC | nt | nt | 29 | i | i | i
O=C(Nc1ccccc1)N1C[C@@H]2[C@H](c3ccccc31)[C@@H](CO)N2C(=O)Cc1ccccn1 | nt | nt | i | i | i | -37
C[C@H](CO)N1C[C@H](C)[C@H](CN(C)S(=O)(=O)c2ccc(C#N)cc2)Oc2ncc(-c3cc4ccccc4o3)cc2C1=O | nt | i | i | i | i | i
O=C(C[C@H]1CC[C@@H](NC(=O)Cc2ccccn2)[C@@H](CO)O1)NCCc1ccncc1 | i | i | i | i | i | i
C[C@H]1CN([C@@H](C)CO)S(=O)(=O)c2ccc(C3=CCCCC3)cc2O[C@H]1CN(C)S(=O)(=O)c1ccc(F)cc1 | i | nt | i | i | i | i
CC1(C(=O)NS(=O)(=O)c2ccc(Cl)cc2)CCN1C(=O)CCc1ccc(Cl)cc1Cl (centres undefined) | i | i | i | i | i | -29.9
CCS(=O)(=O)Nc1ccc2c(c1)C(=O)N(C)C[C@H](OC)[C@@H](C)CN(C(=O)c1ccc3c(c1)OCO3)[C@@H](C)CO2 | i | i | i | i | i | i
CC(C)(C)n1nnnc1C(c1cccnc1)N(Cc1ccccc1)Cc1cccs1 (centres undefined) | 56.6 | i | nt | i | i | nt
O=C1C(SCCO)=C(SCCO)C(=O)c2ccccc21 | i | 43 | i | i | i | i
CCN(CC)S(=O)(=O)c1ccc2[nH]c(=O)cc(C(=O)NCC(c3ccco3)N3CCCC3)c2c1 (centres undefined) | i | i | 27 | i | nt | i
C[C@H]1CN([C@@H](C)CO)C(=O)c2cc(C#CC3CC3)cnc2O[C@@H]1CN(C)C(=O)c1ccncc1 | i | nt | nt | i | nt | i
O=C(Cc1cccnc1)N1[C@@H]2CNc3ccccc3[C@@H]2[C@@H]1CO | nt | nt | i | i | i | i
CC(C)n1cnnc1SCC(=O)Nc1cccnc1Cl | i | i | 68.4 | i | i | i
Cc1ccc2c(c1)nnn2C1CCN(S(=O)(=O)c2ccc(C(=O)O)cc2)CC1 | i | i | i | nt | nt | i
CNC[C@@H]1OCc2ccccc2-c2c(n(C)c3ccccc23)C(=O)N([C@H](C)CO)C[C@@H]1C | nt | i | 32.6! | i | i | i
COc1ccccc1CNC(=O)C1CCCN1S(=O)(=O)c1cccc2cccnc12 (centres undefined) | 57.0 | i | i | i | i | i
C[C@H](CO)N1C[C@H](C)[C@H](CN(C)C)Oc2ncc(C#CC3CC3)cc2C1=O | i | i | 102 | i | i | i
COc1ccc(-c2ccc3c(c2)S(=O)(=O)c2cccc(C(=O)NCc4ccccc4Cl)c2C3=O)cc1OC | i | i | i | i | i | i
